Data as given in ChEMBL document CHEMBL4765426, “Design, synthesis and in vitro anti-influenza A virus evaluation of novel quinazoline derivatives containing S-acetamide and NH-acetamide moieties at C-4” (Eur J Med Chem, 2020).
Activity calls are given as the source filed them.

Assays:
[1] = Selectivity index, ratio of CC50 for human HEK293T cells to IC50 for Influenza A virus A/WSN/33(H1N1) infected in HEK293T-Gluc cells; format: toxicity, cell-based; conditions: read-out: Ratio CC50/IC50
[2] = Cytotoxicity against human HEK293T cells assessed as reduction in cell viability after 48 hrs by CCK8 assay; format: cell-based, HEK-293T
[3] = tested on: Influenza A virus; assay: Antiviral activity against Influenza A virus A/WSN/33(H1N1) infected in HEK293T-Gluc cells pretreated for 2 hrs followed by viral infection and measured after 24 hrs by Gaussia luciferase reporter gene assay; format: functional, organism-based; conditions: A/WSN/1933(H1N1), HEK-293T
Summary of the method: (§1)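 Reporter cells were HEK293T cells stably transfected with pLenti6-Gluc, which constitutively expresses negative-strand Gaussia luciferase RNA that becomes positive-strand on IAV infection. Cells were infected with A/WSN/33 or A/PR/8/1934 (H1N1). Antiviral activity was read as Gluc signal, and IC50 values were derived. Ribavirin served as positive control.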

[4] = Initial plasma concentration in Sprague-Dawley rat at 1.25 mg/kg, iv measured up to 24 hrs by HPLC analysis; format: ADME, organism-based
Summary of the method: (§2)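 Male Sprague-Dawley rats (n = 3 per route) received a single intravenous dose (1.25 mg/kg) or a single oral dose (25 mg/kg). Plasma concentrations were followed over time, and PK parameters were derived from them. Values are reported as mean ± deviation.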

[5] = Clearance in Sprague-Dawley rat at 1.25 mg/kg, iv measured up to 24 hrs by HPLC analysis; format: ADME, organism-based; conditions: in vivo; summary of the method: as §2
[6] = Tmax in Sprague-Dawley rat at 25 mg/kg, po measured up to 24 hrs by HPLC analysis; format: ADME, organism-based; conditions: in vivo; summary of the method: as §2
[7] = tested on: Influenza A virus; assay: Antiviral activity against Influenza A virus A/PR/8/34 (H1N1) infected in HEK293T-Gluc cells pretreated for 2 hrs followed by viral infection and measured after 24 hrs by Gaussia luciferase reporter gene assay; format: functional, organism-based; conditions: A/Puerto Rico/8/1934(H1N1), HEK-293T; summary of the method: as §1
[8] = Mean residence time in Sprague-Dawley rat at 25 mg/kg, po measured up to 24 hrs by HPLC analysis; format: ADME, organism-based; conditions: in vivo; summary of the method: as §2
[9] = Oral bioavailability in Sprague-Dawley rat at 25 mg/kg measured up to 24 hrs by HPLC analysis; format: ADME, organism-based; conditions: in vivo; summary of the method: as §2
[10] = AUC (0 to t) in Sprague-Dawley rat at 1.25 mg/kg, iv measured up to 24 hrs by HPLC analysis; format: ADME, organism-based; set-up: route intravenous, dose 1.25 mg/kg, time <=24; conditions: in vivo; summary of the method: as §2
[11] = tested on: Influenza A virus; assay: Antiviral activity against Influenza A virus A/WSN/33(H1N1) infected in HEK293T cells co-transfected with NP/PA/PB1/PB2/pol-LUC/SV40-Renilla assessed as inhibition of viral RNA transcription and replication after 24 hrs by mini-genome replicon system based luciferase assay; format: functional, organism-based; conditions: A/WSN/1933(H1N1), dose 1.25-2.5 µM
Summary of the method: (§3)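 In the mini-genome replicon assay, HEK293T cells were transfected with pCAGGS plasmids encoding PB2, PB1, PA and NP, plus pol-LUC and SV40-Renilla, with or without compound (1.25 or 2.5 μM). Firefly and Renilla luciferase were measured 24 h post-transfection and compared against negative control (p<0.01 threshold).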

[12] = Half life in Sprague-Dawley rat at 25 mg/kg, po measured up to 24 hrs by HPLC analysis; format: ADME, organism-based; conditions: in vivo; summary of the method: as §2
[13] = tested on: Influenza A virus; assay: Antiviral activity against Influenza A virus A/WSN/33(H1N1) infected in HEK293T cells co-transfected with NP/PA/PB1/PB2/pol-LUC/SV40-Renilla assessed as inhibition of viral RNA transcription and replication at 2.5 uM after 24 hrs by mini-genome replicon system based luciferase assay; format: functional, A/WSN/1933(H1N1); set-up: scale not given: the % may be the effect or the level left; summary of the method: as §3
[14] = tested on: Influenza A virus; assay: Antiviral activity against Influenza A virus A/WSN/33(H1N1) infected in HEK293T-Gluc cells assessed as inhibition of virus infection at 10 uM pretreated for 2 hrs followed by viral infection and measured after 24 hrs by Gaussia luciferase reporter gene assay; format: functional; conditions: A/WSN/1933(H1N1), HEK-293T, time 26 hrs
Summary of the method: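 A single-concentration screen at 10 μM was run against A/WSN/33 (H1N1) in HEK293T-Gluc reporter cells. These cells carry a stably transfected pLenti6-Gluc construct expressing negative-strand Gaussia luciferase RNA that is converted to positive strand upon infection. Inhibition ratio of infection was read from Gluc activity.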

[15] = AUMC (0 to infinity) in Sprague-Dawley rat at 25 mg/kg, po measured up to 24 hrs by HPLC analysis; format: ADME, organism-based; conditions: in vivo; summary of the method: as §2
[16] = AUC (0 to infinity) in Sprague-Dawley rat at 1.25 mg/kg, iv measured up to 24 hrs by HPLC analysis; format: ADME, organism-based; set-up: route intravenous, dose 1.25 mg/kg, time <=24; conditions: in vivo; summary of the method: as §2
[17] = AUC (0 to infinity) in Sprague-Dawley rat at 25 mg/kg, po measured up to 24 hrs by HPLC analysis; format: ADME, organism-based; set-up: route oral, dose 25 mg/kg, time <=24; conditions: in vivo; summary of the method: as §2
[18] = AUC (0 to t) in Sprague-Dawley rat at 25 mg/kg, po measured up to 24 hrs by HPLC analysis; format: ADME, organism-based; set-up: route oral, dose 25 mg/kg, time <=24; conditions: in vivo; summary of the method: as §2
[19] = Cytotoxicity against human A549 cells assessed as reduction in cell viability after 48 hrs by CCK8 assay; format: cell-based
[20] = Elimination rate constant in Sprague-Dawley rat at 1.25 mg/kg, iv measured up to 24 hrs by HPLC analysis; format: ADME, organism-based; conditions: in vivo; summary of the method: as §2
[21] = tested on: Influenza A virus; assay: Antiviral activity against Influenza A virus A/WSN/33(H1N1)) infected in A549 cells assessed as inhibition of virus replication at early stage at 2.5 uM after 2 to 4 hrs post infection by time of addition assay; format: functional, organism-based; conditions: A/WSN/1933(H1N1), time 2-4 hrs
Summary of the method: (§4)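 For time-of-addition, A549 cells were inoculated with single-cycle A/WSN/33 (H1N1) virus at MOI 0.2, and compound was added at 2.5 μM. Viral yield was measured as Gluc activity at 11 h post-infection. DMSO served as negative control and ribavirin (30 μM) as positive control.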

[22] = AUMC (0 to t) in Sprague-Dawley rat at 1.25 mg/kg, iv measured up to 24 hrs by HPLC analysis; format: ADME, organism-based; conditions: in vivo; summary of the method: as §2
[23] = Volume of distribution at steady state in Sprague-Dawley rat at 1.25 mg/kg, iv measured up to 24 hrs by HPLC analysis; format: ADME, organism-based; conditions: in vivo, read-out: Vdss; summary of the method: as §2
[24] = Mean residence time in Sprague-Dawley rat at 1.25 mg/kg, iv measured up to 24 hrs by HPLC analysis; format: ADME, organism-based; conditions: in vivo; summary of the method: as §2
[25] = Cmax in Sprague-Dawley rat at 25 mg/kg, po measured up to 24 hrs by HPLC analysis; format: ADME, organism-based; set-up: route oral, dose 25 mg/kg, time <=24; conditions: in vivo; summary of the method: as §2
[26] = AUMC (0 to t) in Sprague-Dawley rat at 25 mg/kg, po measured up to 24 hrs by HPLC analysis; format: ADME, organism-based; conditions: in vivo; summary of the method: as §2
[27] = Half life in Sprague-Dawley rat at 1.25 mg/kg, iv measured up to 24 hrs by HPLC analysis; format: ADME, organism-based; conditions: in vivo; summary of the method: as §2
[28] = Elimination rate constant in Sprague-Dawley rat at 25 mg/kg, po measured up to 24 hrs by HPLC analysis; format: ADME, organism-based; conditions: in vivo; summary of the method: as §2
[29] = Cmax in Sprague-Dawley rat at 1.25 mg/kg, iv measured up to 24 hrs by HPLC analysis; format: ADME, organism-based; set-up: route intravenous, dose 1.25 mg/kg, time <=24; conditions: in vivo; summary of the method: as §2
[30] = tested on: Influenza A virus; assay: Antiviral activity against Influenza A virus A/WSN/33(H1N1)) infected in A549 cells assessed as reduction in viral yield at 2.5 uM preincubated before viral infection by time of addition assay; format: functional, organism-based; conditions: A/WSN/1933(H1N1); summary of the method: as §4
[31] = AUMC (0 to infinity) in Sprague-Dawley rat at 1.25 mg/kg, iv measured up to 24 hrs by HPLC analysis; format: ADME, organism-based; conditions: in vivo; summary of the method: as §2

## CN1CCN(c2nc(NCC(=O)NCc3ccccc3)c3ccccc3n2)CC1
[1]
  selectivity ratio: > 8.72
[2]
  CC50 at 48 h: > 100 µM
[3]
  IC50: 11.5 µM

## CCN(CC)c1nc(SCC(=O)NCc2ccccc2)c2ccccc2n1
[1]
  selectivity ratio: > 5.22
[2]
  CC50 at 48 h: > 100 µM
[3]
  IC50: 19.2 µM

## O=C(CNc1nc(N2CCCC2)nc2ccccc12)Nc1ccc2ccccc2c1
[4]
  C0 at 24 h: 80.8 ng/mL
[1]
  selectivity ratio: 46.5
[5]
  clearance: 557 mL/min/kg
[6]
  Tmax: 19.8 min
[7]
  IC50: 0.63 µM
[8]
  MRT: 191 min
[9]
  bioavailability: 22.5%
[10]
  AUC(0-t) at 24 h: 34.9 ng·h/mL
[11]
  Activity: Dose-dependent effect
[12]
  half-life: 135 min
[2]
  CC50 at 48 h: 59.9 µM
[13]
  Activity: 80%
[14]
  inhibition at 10 µM: 99.8%
[15]
  AUMC: 553 hr.hr.ng/ml
[16]
  AUC(0-inf): 39.2 ng·h/mL
[17]
  AUC(0-inf): 183 ng·h/mL
[18]
  AUC(0-t) at 24 h: 157 ng·h/mL
[19]
  CC50 at 48 h: 4.77 µM
[20]
  k el at 24 h: 0.000286 s⁻¹
[21]
  Activity: Active
[22]
  AUMCt: 18 hr.hr.ng/ml
[3]
  IC50: 1.29 µM
[23]
  Vd: 26.6 L/kg
[24]
  MRT: 47.4 min
[25]
  Cmax: 78.6 ng/mL
[26]
  AUMCt: 313 hr.hr.ng/ml
[27]
  half-life: 40.8 min
[28]
  k el at 24 h: 8.89e-05 s⁻¹
[29]
  Cmax: 58 ng/mL
[30]
  Activity: inactive
[31]
  AUMC: 30.6 hr.hr.ng/ml

## O=C(COc1cccc2ccccc12)Nc1ccc(F)cc1
[1]
  selectivity ratio: > 19.1
[2]
  CC50 at 48 h: > 100 µM
[14]
  inhibition at 10 µM: 78%
[3]
  IC50: 5.22 µM

## CCN(CC)c1nc(NCC(=O)NCc2ccccc2)c2ccccc2n1
[1]
  selectivity ratio: > 20
[7]
  IC50: 5.8 µM
[2]
  CC50 at 48 h: > 100 µM
[19]
  CC50 at 48 h: > 100 µM
[3]
  IC50: 5 µM

## O=C(CSc1nc(N2CCCC2)nc2ccccc12)NC1CC1
[1]
  selectivity ratio: > 2.61
[2]
  CC50 at 48 h: > 100 µM
[3]
  IC50: 38.2 µM

## O=C(CNc1nc(N2CCCC2)nc2ccccc12)Nc1ccccc1
[1]
  selectivity ratio: 12.4
[7]
  IC50: 1.47 µM
[2]
  CC50 at 48 h: 23.3 µM
[14]
  inhibition at 10 µM: 95.8%
[19]
  CC50 at 48 h: 19 µM
[3]
  IC50: 1.88 µM

## CCN(CC)c1nc(SCC(=O)Nc2ccccc2)c2ccccc2n1
[1]
  selectivity ratio: > 13.9
[7]
  IC50: 1.69 µM
[2]
  CC50 at 48 h: > 100 µM
[19]
  CC50 at 48 h: > 100 µM
[3]
  IC50: 7.18 µM
